Measured values: ChEMBL document CHEMBL4190346, “Structure-based design, synthesis, and biological evaluation of withaferin A-analogues as potent apoptotic inducers” (Eur J Med Chem, 2017)
Calls of active or inactive are those of the source. No cut-off for these calls is given here.

Tests used:
HeLa [1] = test: Induction of apoptosis in human HeLa cells assessed as increase in caspase-3 activity by measuring pNA release level at 24 uM incubated for 4 hrs using c-DEVD-pNA substrate by colorimetric assay; type: functional
Outline: (§1)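 HeLa cells in DMEM with 10% FBS were exposed for 4 h (fixed 24 or 32 level for 8 h). Staurosporine for 4 h served as the positive control. Cells were lysed at 4 °C for 10 min and centrifuged, and supernatant protein was measured by Bradford. Caspase-3 activity was read colorimetrically as nmol pNA/min/mL, with treated/untreated OD ratios. Values are means ± SD of three independent experiments in triplicate.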

HeLa [2] = test: Induction of apoptosis in human HeLa cells assessed increase in DNA fragmentation at 16 uM incubated for 12 hrs by ethidium bromide staining based agarose gel electrophoresis; type: functional, cell-based
Outline: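 HeLa cells were incubated with the compounds at varying concentrations for 12 or 24 h. Controls were DMSO (solvent) and staurosporine 2 µM (positive). Adherent and floating cells were pooled, centrifuged at 500 g and washed twice in cold PBS. Genomic DNA was extracted with a kit, run on 1.8% agarose, stained with ethidium bromide and viewed under UV.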

HeLa [3] = test: Induction of apoptosis in human HeLa cells assessed as increase in caspase-3 activity by measuring pNA release level at 8 uM incubated for 4 hrs using c-DEVD-pNA substrate by colorimetric assay; type: functional; outline: as §1
HeLa [4] = test: Induction of apoptosis in human HeLa cells assessed as increase in caspase-3 activity by measuring pNA release level at 32 uM incubated for 4 hrs using c-DEVD-pNA substrate by colorimetric assay; type: functional; outline: as §1
HeLa [5] = test: Induction of apoptosis in human HeLa cells assessed as increase in caspase-3 activity by measuring pNA release level at 16 uM incubated for 4 hrs using c-DEVD-pNA substrate by colorimetric assay; type: functional; outline: as §1
HeLa [6] = test: Induction of apoptosis in human HeLa cells assessed as increase in caspase-3 activity by measuring pNA release level at 12 uM incubated for 4 hrs using c-DEVD-pNA substrate by colorimetric assay; type: functional; outline: as §1
Vero [7] = test: Cytotoxicity against African green monkey Vero cells assessed as reduction in cell viability using compound addition to cell culture cells in log phase of growth and incubated for 48 hrs by MTT assay; type: cell-based, Chlorocebus sabaeus; settings: Chlorocebus sabaeus, Vero, 48 h; read-out: IC50
A549 [8] = test: Cytotoxicity against human A549 cells assessed as reduction in cell viability using compound addition to cell culture cells in log phase of growth and incubated for 48 hrs by MTT assay; type: functional, cell-based; settings: Homo sapiens, A549, 48 h; read-out: IC50
Vero [9] = test: Cytotoxicity against African green monkey Vero cells assessed as reduction in cell viability using compound addition to cell culture cells in lag phase of growth and incubated for 48 hrs by MTT assay; type: cell-based, Chlorocebus sabaeus; settings: Chlorocebus sabaeus, Vero, 48 h; read-out: IC50
MCF7 [10] = test: Cytotoxicity against human MCF7 cells assessed as reduction in cell viability using compound addition to cell culture cells in log phase of growth and incubated for 48 hrs by MTT assay; type: functional, cell-based; settings: Homo sapiens, MCF7, 48 h; read-out: IC50
A549 [11] = test: Cytotoxicity against human A549 cells assessed as reduction in cell viability using compound addition to cell culture cells in lag phase of growth and incubated for 48 hrs by MTT assay; type: functional, cell-based; settings: Homo sapiens, A549, 48 h; read-out: IC50
HeLa [12] = test: Induction of apoptosis in human HeLa cells assessed as […] by measuring pNA release level at 32 uM incubated for 8 hrs using c-DEVD-pNA substrate by colorimetric assay; type: functional, cell-based; outline: as §1
HeLa [13] = test: Cytotoxicity against human HeLa cells assessed as reduction in cell viability using compound addition to cell culture cells in log phase of growth and incubated for 48 hrs by MTT assay; type: functional, cell-based; settings: Homo sapiens, HeLa, 48 h; read-out: IC50
MCF7 [14] = test: Cytotoxicity against human MCF7 cells assessed as reduction in cell viability using compound addition to cell culture cells in lag phase of growth and incubated for 48 hrs by MTT assay; type: functional, cell-based; settings: Homo sapiens, MCF7, 48 h; read-out: IC50
HeLa [15] = test: Cytotoxicity against human HeLa cells assessed as reduction in cell viability using compound addition to cell culture cells in lag phase of growth and incubated for 48 hrs by MTT assay; type: functional, cell-based; settings: Homo sapiens, HeLa, 48 h; read-out: IC50
MCF7 [16] = test: Ratio of IC50 for cytotoxicity against human MCF7 cells using compound addition to cell culture cells in lag phase of growth and incubated for 48 hrs by MTT assay to IC50 for cytotoxicity against human MCF7 cells using compound addition to cell culture cells in log phase of growth and incubated for 48 hrs by MTT assay; type: functional
MCF7 [17] = test: Ratio of IC50 for cytotoxicity against human MCF7 cells incubated for 48 hrs to IC50 for cytotoxicity against human MCF7 cells incubated for 72 hrs; type: functional
MCF7 (Homo sapiens) [18] = test: Ratio of IC50 for cytotoxicity against human MCF7 cells incubated for 48 hrs to IC50 for cytotoxicity against human MCF7 cells incubated for 72 hrs
MCF7 (Homo sapiens) [19] = test: as above; remark: listed apart in the source

Row | SMILES | Activity (HeLa [1]) | Activity (HeLa [2]) | Activity (HeLa [3]) | Activity (HeLa [4]) | Activity (HeLa [5]) | Activity (HeLa [6]) | IC50 (Vero [7]) | IC50 (A549 [8]) | IC50 (Vero [9]) | IC50 (MCF7 [10]) | IC50 (A549 [11]) | Activity (HeLa [12]) | IC50 (HeLa [13]) | IC50 (MCF7 [14]) | IC50 (HeLa [15]) | Ratio IC50 (MCF7 [16]) | Ratio IC50 (MCF7 [17]) | Ratio IC50 (MCF7 (Homo sapiens) [18]) | Ratio IC50 (MCF7 (Homo sapiens) [19])
1 | CC(=O)OCC1=C(C)C[C@H]([C@@H](C)[C@H]2CC[C@H]3[C@@H]4C[C@H]5O[C@]56[C@@H](OC(C)=O)C=CC(=O)[C@]6(C)[C@H]4CC[C@]23C)OC1=O | 1.06 nmol/min/mL | Active | 0.33 nmol/min/mL | 0.68 nmol/min/mL | 0.5 nmol/min/mL | 0.42 nmol/min/mL | – | – | – | – | – | – | – | – | – | – | – | – | –
2 | CCCC(=O)OCC1=C(C)C[C@H]([C@@H](C)[C@H]2CC[C@H]3[C@@H]4C[C@H]5O[C@]56[C@@H](OC(=O)CCC)C=CC(=O)[C@]6(C)[C@H]4CC[C@]23C)OC1=O | 0.88 nmol/min/mL | – | 0.15 nmol/min/mL | 1.7 nmol/min/mL | 0.93 nmol/min/mL | 0.61 nmol/min/mL | 700 nM | 1900 nM | 1600 nM | 1000 nM | 2800 nM | Active | 1600 nM | 1000 nM | 1900 nM | – | – | – | –
3 | CCC(=O)OCC1=C(C)C[C@H]([C@@H](C)[C@H]2CC[C@H]3[C@@H]4C[C@H]5O[C@]56[C@@H](OC(=O)CC)C=CC(=O)[C@]6(C)[C@H]4CC[C@]23C)OC1=O | 1.6 nmol/min/mL | – | 0.58 nmol/min/mL | 1.7 nmol/min/mL | 2.3 nmol/min/mL | 1.1 nmol/min/mL | 800 nM | 4100 nM | 1500 nM | 1100 nM | 2600 nM | Active | 1100 nM | 2400 nM | 2100 nM | – | – | – | –
4 | CCCC(=O)OCC1=C(C)C[C@H]([C@@H](C)[C@H]2CC[C@H]3[C@@H]4C[C@H]5O[C@]56C(=O)C=CC(=O)[C@]6(C)[C@H]4CC[C@]23C)OC1=O | – | – | – | – | – | – | 2100 nM | 4300 nM | 3800 nM | 2800 nM | 6700 nM | – | 7900 nM | 11500 nM | 8300 nM | >3 | – | – | –
5 | CC1=C(COC(=O)c2ccoc2)C(=O)O[C@@H]([C@@H](C)[C@H]2CC[C@H]3[C@@H]4C[C@H]5O[C@]56[C@@H](O)C=CC(=O)[C@]6(C)[C@H]4CC[C@]23C)C1 | 1.01 nmol/min/mL | – | 0.44 nmol/min/mL | 1.63 nmol/min/mL | 0.62 nmol/min/mL | 0.68 nmol/min/mL | 700 nM | 3300 nM | 2800 nM | 1000 nM | 2300 nM | Active | 1100 nM | 3000 nM | 2500 nM | >3 | – | – | –
6 | CC1=C(C=O)C(=O)O[C@@H]([C@@H](C)[C@H]2CC[C@H]3[C@@H]4C[C@H]5O[C@]56[C@@H](O)C=CC(=O)[C@]6(C)[C@H]4CC[C@]23C)C1 | – | – | – | – | – | – | 3600 nM | 13500 nM | 4400 nM | 2100 nM | 15700 nM | – | 10900 nM | 3700 nM | 6500 nM | – | >3 | >3 | >3
7 | CC1=C(COC(=O)c2ccoc2)C(=O)O[C@@H]([C@@H](C)[C@H]2CC[C@H]3[C@@H]4C[C@H]5O[C@]56[C@@H](OC(=O)c5ccoc5)C=CC(=O)[C@]6(C)[C@H]4CC[C@]23C)C1 | – | – | – | – | – | – | 900 nM | 3800 nM | 900 nM | 1700 nM | 3600 nM | – | 3800 nM | 1500 nM | 2900 nM | – | >3 | >3 | >3
8 | CCC(=O)OCC1=C(C)C[C@H]([C@@H](C)[C@H]2CC[C@H]3[C@@H]4C[C@H]5O[C@]56[C@@H](O)C=CC(=O)[C@]6(C)[C@H]4CC[C@]23C)OC1=O | 1.9 nmol/min/mL | – | 0.52 nmol/min/mL | 1.67 nmol/min/mL | 1.02 nmol/min/mL | 0.52 nmol/min/mL | 1000 nM | 2100 nM | 900 nM | 1200 nM | 1600 nM | Active | 1100 nM | 2300 nM | 1600 nM | – | >3 | >3 | >3
9 | CCCC(=O)OCC1=C(C)C[C@H]([C@@H](C)[C@H]2CC[C@H]3[C@@H]4C[C@H]5O[C@]56[C@@H](O)C=CC(=O)[C@]6(C)[C@H]4CC[C@]23C)OC1=O | 1.24 nmol/min/mL | – | 0.54 nmol/min/mL | 1.33 nmol/min/mL | 1.22 nmol/min/mL | 0.72 nmol/min/mL | 500 nM | 2200 nM | 700 nM | 1000 nM | 2600 nM | Active | 1200 nM | 2400 nM | 1900 nM | – | – | – | –
